pIC50: −log10 of the molar value. Calls of active or inactive are those of the source. The calls are words filed in the database; no cut-off is given here. Peptide text beside a SMILES is read from it.
Tests used:
[1] = biological target: T1, Neuropilin-1 (Homo sapiens, UniProt O14786); assay: Binding affinity to NRP1 in HUVEC assessed as increase in AKT phosphorylation at 50 uM by Western blot analysis; type: cell-based
Procedure, shortened: (§1)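 HUVECs exposed to 50 µM compound; tuftsin as reference. Lysate protein (40 µg) resolved by SDS-PAGE and blotted to PVDF. Probed overnight at 4 °C for pAKT (Ser473), total AKT, pERK1/2 (Thr202/Tyr204) and total ERK1/2. ECL detection and densitometry. Phospho/total band ratio normalized to non-treated cells.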

[2] = biological target: T1, Neuropilin-1; assay: Inhibition of biotinylated VEGF-A165 binding to recombinant NRP1 (unknown origin) measured after 2 hrs by competition binding assay
Procedure, shortened: (§2)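 Competition ELISA. Wells coated overnight at room temperature with recombinant chimeric NRP-1 or KDR in PBS, then blocked with 0.5% BSA/PBS for 1 h at 37 °C. Biotinylated VEGF-A165 (5 ng/mL, heparin-containing blocking buffer) incubated 2 h at room temperature with or without compound; unlabelled VEGF-A165 as positive control. Bound tracer detected with streptavidin-HRP, read at 450 nm. Three independent experiments, triplicates.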

[3] = biological target: T1, Neuropilin-1; assay: Binding affinity to NRP1 in HUVEC assessed as ratio of phosphorylated ERK to total ERK at 50 uM by Western blot analysis; type: cell-based; procedure, shortened: as §1
[4] = biological target: T1, Neuropilin-1; assay: Inhibition of biotinylated VEGF-A165 binding to recombinant NRP1 (unknown origin) at 100 uM measured after 2 hrs by competition binding assay relative to VEGF-A165; procedure, shortened: as §2

T1 sequence (O14786 whole entry): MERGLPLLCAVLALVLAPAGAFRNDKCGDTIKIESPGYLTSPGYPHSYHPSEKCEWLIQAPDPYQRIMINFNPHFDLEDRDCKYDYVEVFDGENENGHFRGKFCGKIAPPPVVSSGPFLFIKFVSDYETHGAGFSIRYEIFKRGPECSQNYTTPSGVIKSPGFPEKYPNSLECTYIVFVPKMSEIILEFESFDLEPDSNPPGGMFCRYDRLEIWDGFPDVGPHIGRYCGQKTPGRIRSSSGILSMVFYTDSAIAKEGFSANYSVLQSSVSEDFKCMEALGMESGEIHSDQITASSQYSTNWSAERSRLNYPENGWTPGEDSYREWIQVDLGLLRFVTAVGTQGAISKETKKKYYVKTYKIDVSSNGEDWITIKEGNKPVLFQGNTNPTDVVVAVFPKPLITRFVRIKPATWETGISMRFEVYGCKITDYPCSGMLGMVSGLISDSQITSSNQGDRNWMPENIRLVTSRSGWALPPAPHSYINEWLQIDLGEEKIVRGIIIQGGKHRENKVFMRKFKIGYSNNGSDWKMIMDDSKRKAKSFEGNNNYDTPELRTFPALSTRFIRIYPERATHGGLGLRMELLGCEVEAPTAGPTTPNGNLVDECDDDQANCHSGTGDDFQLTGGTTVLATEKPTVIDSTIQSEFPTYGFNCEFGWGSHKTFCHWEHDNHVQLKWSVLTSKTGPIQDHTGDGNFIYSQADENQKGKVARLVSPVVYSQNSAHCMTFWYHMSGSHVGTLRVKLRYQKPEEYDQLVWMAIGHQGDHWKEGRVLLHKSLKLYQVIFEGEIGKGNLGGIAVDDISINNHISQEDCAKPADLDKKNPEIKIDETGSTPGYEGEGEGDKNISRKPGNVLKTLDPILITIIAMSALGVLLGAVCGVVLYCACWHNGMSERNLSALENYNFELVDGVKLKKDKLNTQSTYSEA

Row | inhibition [4] [%] | Compound | further results
1 |  | C[C@@H](O)[C@H](N)C(=O)N[C@@H](CCCCN)C(=O)N1CCC[C@H]1C(=O)N[C@@H](CCCNC(=N)N)C(=O)O (H-TKPR-OH) | Activity [1]: Active; pIC50 [2]: 4.60; Ratio [3]: 0.88
2 | 52 | CC1(C)O[C@@H]2[C@H](O1)[C@H](CN(CCCCCNC(=N)N)C(=N)N)O[C@@H]2CC(=O)NCCc1c[nH]c2ccccc12 | pIC50 [2]: 3.92
3 | 18 | CC1(C)O[C@@H]2[C@H](O1)[C@H](Cn1cc(CCCNC(=N)N)nn1)O[C@@H]2CC(=O)NCCc1c[nH]c2ccccc12 | 
4 | 5 | CC1(C)O[C@@H]2[C@H](O1)[C@H](Cn1cc(CCNC(=N)N)nn1)O[C@@H]2CC(=O)NCCc1c[nH]c2ccccc12 | 
5 | 5 | CC1(C)O[C@@H]2[C@H](O1)[C@H](CN(CCCNC(=N)N)C(=N)N)O[C@@H]2CC(=O)NCCc1c[nH]c2ccccc12 | 
6 | 39 | CC1(C)O[C@@H]2[C@H](O1)[C@H](CN(CCCCNC(=N)N)C(=N)N)O[C@@H]2CC(=O)NCCc1c[nH]c2ccccc12 | 
7 | 37 | N=C(N)NCCc1cn(C[C@@H]2O[C@H](CC(=O)NCCc3c[nH]c4ccccc34)[C@H](O)[C@@H]2O)nn1 | 
8 | 4 | N=C(N)NCCCc1cn(C[C@@H]2O[C@H](CC(=O)NCCc3c[nH]c4ccccc34)[C@H](O)[C@@H]2O)nn1 | 
9 | 26 | CC1(C)O[C@@H]2[C@H](O1)[C@@H](CN(CCNC(=N)N)C(=N)N)O[C@@H]2CC(=O)NCCc1c[nH]c2ccccc12 | 
